Results from paper PMC8048885 (International Journal of Cancer, 2021).
Like-named read-outs stand apart in the source and are kept apart here.

How the values were obtained:
[1] = cited from earlier work
[2] = cited from earlier work; remark: listed apart in the source
[3] = first steady-state pazopanib trough concentration; format: in vivo, human
Outline: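 Observational study. Patients took the study drug 800 mg OD fasted or 600 mg OD with food and were advised to take a PPI/H2A 1 hour later; antacid users were counted as non-GAS. Only the first steady-state (>7 consecutive days) plasma trough was used, measured by validated HPLC-MS/MS.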

advanced RCC = format: in vivo, human; conditions: univariate Cox regression
Outline: (§1)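 PFS was defined as time on treatment until progression or death and analysed per tumour type, with GAS vs no GAS groups (PPI/H2A use on the days before first Cmin). Median PFS came from Kaplan-Meier with log rank test, and hazard ratios from univariate Cox regression; P<.05 was significant. Patients with GI abnormalities or on strong CYP3A4 inducers/inhibitors were excluded.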

STS = format: in vivo, human; conditions: for median PFS: pazopanib 800 mg fasted cohort
Outline: as §1

intragastric pH = conditions: cited from earlier work
[4] = system: gastric H+/K+ adenosine triphosphatase (ATPase); conditions: porcine gastric vessels, cited from earlier work
CYP1A2 = conditions: cited from earlier work

Structure (SMILES)	increase of exposure on intake with a high caloric meal [1]	oral bioavailability [1]	decrease of mean pazopanib Cmin levels ([1]; esomeprazole administered 12 hours after fasted intake of pazopanib)	solubility in aqueous solutions ([2]; above pH 4)	solubility in aqueous solutions ([2]; pH 1)	percentage of patients with Cmin below the target threshold of 20.5 mg/L ([3]; pazopanib 600 mg taken with food, with GAS)	percentage of patients with Cmin below the target threshold of 20.5 mg/L ([3]; pazopanib 600 mg taken with food, without GAS)	percentage of patients with Cmin below the target threshold of 20.5 mg/L ([3]; pazopanib 800 mg taken fasted, with GAS)	percentage of patients with Cmin below the target threshold of 20.5 mg/L ([3]; pazopanib 800 mg taken fasted, without GAS)	hazard ratio for PFS, with vs without GAS (advanced RCC)	median PFS (STS; with GAS)	median PFS (STS; without GAS)	hazard ratio for progression or death, with vs without GAS (STS; univariate Cox regression)	duration of pH elevation >4 (intragastric pH; omeprazole 20 mg)	time to fully inhibit the H+, K+ ATPase [4]	effect on CYP1A2 (CYP1A2)	duration of pH elevation >4 (intragastric pH; pantoprazole 40 mg)	inhibition of H+, K+ ATPase ([4]; at 45 minutes)
Cc1ccc(Nc2nccc(N(C)c3ccc4c(C)n(C)nc4c3)n2)cc1S(N)(=O)=O [pazopanib]	~ 2 fold	approximately 21%	36%	practically insoluble	slightly soluble	26.9%	14%	33.3%	19.5%	1.13	17 weeks	32 weeks	3.89					
COc1ccc2[nH]c([S+]([O-])Cc3ncc(C)c(OC)c3C)nc2c1 (stereo not shown) [omeprazole]														49.16 % of the day	30 min	dose‐dependent inducer of CYP1A2		
COc1ccnc(C[S+]([O-])c2nc3ccc(OC(F)F)cc3[nH]2)c1OC (stereo not shown) [pantoprazole]																does not affect CYP1A2	41.94 % of the day	50%
